Laboratory results published in the EternaBench riboswitch data.

Tested on: MS2 coat protein
Experiment: apparent Kd, MS2 coat protein; higher = weaker binding; RNA-MaP array; FMN 200 µM where present
In short: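 The apparent Kd is the median of filtered binding-curve fits, one per cluster, to green signal normalised to red-channel RNA signal and control-cluster median Fmax. The clusters were on Illumina sequencing chips, and stalled E. coli RNA polymerase had transcribed the designs on them. Titration used SNAP-549-labelled MS2 coat protein from 0.7 or 1.5 nM, doubling to 3 µM, without and then with constant ligand, in 100 mM Tris-HCl pH 7.5, 80 mM KCl, 4 mM MgCl2, BSA, DTT, yeast tRNA and Tween-20.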

[1] = designed as: OFF switch for flavin mononucleotide, no ligand
[2] = ligand present: flavin mononucleotide, designed as: OFF switch for flavin mononucleotide
[3] = designed as: ON switch for flavin mononucleotide, no ligand
[4] = ligand present: flavin mononucleotide, designed as: ON switch for flavin mononucleotide

GGAUGACAUAGUCAUCCUUAACGAACAUGAGGAUCACCCAUGUAGGAUAUGCUACUCAAAGAGUAGCAGAAGGACAUGUGUCUU
apparent Kd [1]: 0.0272 µM | apparent Kd [2]: 0.157 µM

GGAUGAGCAAUAGGAUAUGCUGGGAUUGAAUGGGUAGAAGGAUUUCUAGUGGGAAAGACAUGAGGAUCACCCAUGUCGCGGACC
apparent Kd [3]: 0.0252 µM | apparent Kd [4]: 0.0266 µM

GGAUGAGCGAUAGGAUAUGCUGGGAUUGAAUGGGUAGAAGGAUUUCUAGUGGGAAAGACAUGAGGAUCACCCAUGUCGCGGACC
apparent Kd [3]: 0.0303 µM | apparent Kd [4]: 0.0294 µM

GGAUGCCGCUCAGGAUAUGUGGGUUGUCUAGUAUCUAGAUUCCACAUGAGGAUCACCCAUGUAACACAGAAGGGAGAUGGUGAU
apparent Kd [3]: 0.526 µM | apparent Kd [4]: 0.0232 µM

GGAUGUCAAAGACAUCCUUAACGAACAUGAGGAUCACCCAUGUAGGAUAUGCUACUCAAAGAGUAGCAGAAGGACAUGUGCCUU
apparent Kd [1]: 0.0345 µM | apparent Kd [2]: 0.27 µM

GGAUUACAAAUUUAUUUAAUACGAACAUGAGGAUCACCCAUGUAGGAUAUGCUAGUUAAGUAAUAGCAGAAGGACAUGUGCCUU
apparent Kd [1]: 0.0108 µM | apparent Kd [2]: 0.0306 µM

GGAUUACAUGAGGAUCACCCAUGUGAGGAUAUCGAUGUCCUCAGUCAAGUGCGGGACUCGAGAAGGCACUUGGA
apparent Kd [1]: 0.0642 µM | apparent Kd [2]: 0.032 µM

GGAUUGGACAGAGGAUAUACGUGCUAGAGAUACUAGCAAAAUUUCCUCACAUGAGGAUCACCCAUGUAGAAGGCUGUCCUAUCG
apparent Kd [1]: 0.0156 µM | apparent Kd [2]: 0.378 µM

GGAUUGUGAGGAUAUUAGUUGUACGUCAAUAGACGUAUAAGUGAGAAGGCACAUGAGGAUCACCCAUGUUCCUG
apparent Kd [1]: 0.0227 µM | apparent Kd [2]: 0.0807 µM

GGAUUUACUGAGGAUAUUGCAUCACCCGACUGAUAAGAAGGCAGAACAUGAGGAUCACCCAUGUGGGUACUCAC
apparent Kd [1]: 0.0537 µM | apparent Kd [2]: 0.0632 µM

GGCCGAAUGGUCUAGGUGCACUUACAUGAGGAUCACCCAUGUCAGGAUAUCUUACGGGUCUCGUAAGAGAAGGGACAUCGCUAU
apparent Kd [1]: 0.0522 µM | apparent Kd [2]: 0.215 µM

GGCGGACAUGAGGAUCACCCAUGUAAGGAUAUUAGGCGAUCGUCGAAAGACGAUAGCCUGAGAAGGUACGCGCC
apparent Kd [1]: 0.0147 µM | apparent Kd [2]: 0.0172 µM

GGCUAGUCAGGAUAUACGAACAUGUCGCCAGAUGUCAAGGUACAUGAGGAUCACCCAUGUAGAAGGGACUAGCC
apparent Kd [1]: 0.0427 µM | apparent Kd [2]: 0.168 µM

GGCUCUAGAGGAUAUACAAACUGAUCCUCAGAGCGCCGGCUACAUGAGGAUCACCCAUGUAGAAGGUUGGAGUC
apparent Kd [1]: 0.0156 µM | apparent Kd [2]: 0.0131 µM

GGCUUGCAGCUAGGAUAUGGGCGAUCACAUGAGGAUCACCCAUGUCAACAUCAAAACAAGAUUAACCAGAAGGAGCCGCGGGUC
apparent Kd [3]: 0.0213 µM | apparent Kd [4]: 0.705 µM

GGGAUUAAGGCAGGAUAUCCGGGUUGGCCUCGACAUGAGGAUCACCCAUGUGGAGAAGGGCCGACUGCUCGAAAGGCGGUCAAG
apparent Kd [1]: 0.214 µM | apparent Kd [2]: 0.0674 µM

GGGCCACAUGAGGAUCACCCAUGUAAACCCGUGCUCAGGGCACAGGAUAUGGGUCGGGAUGAGACCCAGAAGGGUGGUCUGGCC
apparent Kd [3]: 0.0334 µM | apparent Kd [4]: 0.0182 µM

GGGCCCGGUGUGAGGAUAUCGGGUUUGAAAGGGCCCGAGAAGGCACAUGAGGAUCACCCAUGUAAGCCGGGCCC
apparent Kd [1]: 0.0154 µM | apparent Kd [2]: 0.0144 µM

GGGCCGGUGGAGAAGGAGCUUGCAAAACGCAUGCUAGGAUAUCCACAUGAGGAUCACCCAUGUGGGAAUAUCUGGUUUUCACAG
apparent Kd [1]: 0.00409 µM | apparent Kd [2]: 0.00479 µM

GGGCCGUUGCAGAAGGCCGGCGGGCUUGGCGCCGGAGGAUAUGCAUGUGCACAUGAGGAUCACCCAUGUGCCAGCCCGGAGGGA
apparent Kd [3]: 0.00656 µM | apparent Kd [4]: 0.0059 µM

GGGCGUGAAGGAUAUACAUGAGGAUCACCCAUGUGGGAGGAGAGUGGUGAGGAGGCUGGUAGAAGGUCAGGAUG
apparent Kd [1]: 0.0448 µM | apparent Kd [2]: 0.0368 µM

GGGCUCGGAGGAUAUACAAUGGGCCCGGGAAACCGGGCCCUACAUGAGGAUCACCCAUGUAGAAGGUCGGGUCU
apparent Kd [1]: 0.0155 µM | apparent Kd [2]: 0.0241 µM

GGGCUGGUAACAGGAUAUCGUGCCUGGCCGGAUUACAUGAGGAUCACCCAUGUCGUUGGAACCAACGAGAAGGGUUGCCUCCCA
apparent Kd [3]: 0.371 µM | apparent Kd [4]: 0.102 µM

GGGCUGUCAGGAUAUCUCGGGCUCGGGUAAAUCUGGGUCUGGGAGAAGGGACAUGAGGAUCACCCAUGUGGCCC
apparent Kd [1]: 0.0343 µM | apparent Kd [2]: 0.0379 µM

GGGCUUUGGGAGAAGGUACAUUAAAUUAGUUUAACAUGAGGAUCACCCAUGUAAGGAUAUCCCAUCUUGUAUUAUUAUACAGCC
apparent Kd [1]: 0.011 µM | apparent Kd [2]: 0.0133 µM

GGGUACAUAGGAGGAUAUCAUGUAAAUACAUGAGGAUCACCCAUGUCGAUGGAGACAUCGGAGAUUGAGAAGGCCGAUGUACCG
apparent Kd [3]: 0.24 µM | apparent Kd [4]: 0.0106 µM

GGGUACAUCGGAGGAUAUCAUGUAAAUACAUGAGGAUCACCCAUGUCGAUGGAGACAUCGGAAAUUGAGAAGGCCGAUGUACCG
apparent Kd [3]: 0.0169 µM | apparent Kd [4]: 0.00487 µM

GGGUACAUCGGAGGAUAUCAUGUAAAUACAUGAGGAUCACCCAUGUCGAUGGAGACAUCGGAGAUAGAGAAGGCCGAUGUACCG
apparent Kd [3]: 0.476 µM | apparent Kd [4]: 0.011 µM

GGGUACAUCGGAGGAUAUCAUGUAAAUACAUGAGGAUCACCCAUGUCGAUGGAGACAUCGGAGAUUGAGAAGGCCCAUGUACCG
apparent Kd [3]: 0.199 µM | apparent Kd [4]: 0.0108 µM

GGGUACAUCGGAGGAUAUCAUGUAAAUACAUGAGGAUCACCCAUGUCGAUGGAGACAUCGGAGAUUUAGAAGGCCGAUGUACCG
apparent Kd [3]: 0.158 µM | apparent Kd [4]: 0.201 µM

GGGUACAUCGGAGGAUAUCAUGUAAAUACAUGAGGAUCACCCAUGUCGAUGGAGACAUUGGAGAUUGAGAAGGCCGAUGUACCG
apparent Kd [3]: 0.156 µM | apparent Kd [4]: 0.219 µM

GGGUACAUCGGAGGAUAUCAUGUAAAUACAUGAGGAUCACCCAUGUCGAUGGAGUCAUCGGAGAUUGAGAAGGCCGAUGUACCG
apparent Kd [3]: 0.014 µM | apparent Kd [4]: 0.00575 µM

GGGUACAUCGGAGGAUAUCAUGUAUAGACAUGAGGAUCACCCAUGUCGUACGAGAGUACGGAGAUUGAGAAGGCCGAUGUACCG
apparent Kd [3]: 0.0207 µM | apparent Kd [4]: 0.0173 µM

GGGUACAUGGGAGGAUAUCCUCAAGAGACAUGAGGAUCACCCAUGUAUUAUAAGCCUAAUGGCAUGGAGAAGGCCCAUGUACCG
apparent Kd [3]: 0.397 µM | apparent Kd [4]: 0.0697 µM

GGGUACGUUUCGUAGCAGUGUCAUCGAGAAGGCCCUGACAUGAGGAUCACCCAUGUUGUUACAUGGGAGGAUAUCGAUGAUCCC
apparent Kd [3]: 0.0536 µM | apparent Kd [4]: 0.00836 µM

GGGUACGUUUCGUAGCAGUGUCAUCGAGAAGGCCCUGACAUGAGGAUCACCCAUGUUGUUACAUGGGAGGAUAUCGAUGAUGGG
apparent Kd [3]: 0.0484 µM | apparent Kd [4]: 0.00812 µM

GGGUAGGACAGAGGAUAUACGUGCUAGAGAUACUAGCAAAAUUUCCUCACAUGAGGAUCACCCAUGUAGAAGGCUGUCCUAUCG
apparent Kd [1]: 0.0169 µM | apparent Kd [2]: 0.397 µM

GGGUAUAAACCCGUCUCCGCUCAACCAGAAGGGCACGAUAAUAUUACAUGAGGAUCACCCAUGUUGCAGGAUAUGGUGAGCCUC
apparent Kd [3]: 0.363 µM | apparent Kd [4]: 0.0669 µM

GGGUCGUCAGGAUAUACAUGAGGAUCACCCAUGUGACCACACUUACCUAUCGCUCGCUGUAGAAGGGAUGAUGA
apparent Kd [1]: 0.0303 µM | apparent Kd [2]: 0.0271 µM

GGGUGAUGUAGAGGAUAUCCAGGACGAUACAGAGGAGAAGGCUACAUGAGGAUCACCCAUGUCACCGGGAUAAAGCUGUAGAGU
apparent Kd [1]: 0.0398 µM | apparent Kd [2]: 0.109 µM

GGGUGCUCACCGCCUUAACAUGAGGAUCACCCAUGUGGAGUGCAGGAUAUACGUCUCUAUCAUACGUAGAAGGGCACCGCGCAG
apparent Kd [1]: 0.00545 µM | apparent Kd [2]: 0.0059 µM

GGGUUGCUACAAGGAUAUGAUGAAAGUGAGACAUCAGAAGGUGUAGUAUCACAUGAGGAUCACCCAUGUAGAACAACCCAAACC
apparent Kd [3]: 0.369 µM | apparent Kd [4]: 0.023 µM

GGGUUUGGAGGAUAUACAAUGGGUUUGGGAAACCGGGCCCUACAUGAGGAUCACCCAUGUAGAAGGCCGGGCCC
apparent Kd [1]: 0.0148 µM | apparent Kd [2]: 0.0158 µM

GGGUUUGGUGUGAGGAUAUCGGGCCCGAAAGGGUUUGAGAAGGCACAUGAGGAUCACCCAUGUAAGCCGGGCCC
apparent Kd [1]: 0.0228 µM | apparent Kd [2]: 0.0172 µM

GGUACCAUCACAGGAUAUGCUUUUCUUUGGGAAGCAGAAGGGUGUAACAUGAGGAUCACCCAUGUGGUGCCAGGGCGCGAGCCC
apparent Kd [3]: 0.205 µM | apparent Kd [4]: 0.0154 µM

GGUACGCAUGUAGGAUAUCGAGCUCAAAGAGCUCGAGAAGGACAUGAGGAUCACCCAUGUCCUCACAGACAGUGAGGGCGUACC
apparent Kd [1]: 0.018 µM | apparent Kd [2]: 0.0265 µM

GGUACUAUCACAGGAUAUGCUUUCCUUUGGGAAGCAGAAGGGUGUAACAUGAGGAUCACCCAUGUGGUGCCAGGGCGCGAGCCC
apparent Kd [3]: 0.137 µM | apparent Kd [4]: 0.0167 µM

GGUACUCAAAGAGUACCAAUACGAACAUGAGGAUCACCCAUGUAGGAUAUGCUACUCAAAGAGUAGCAGAAGGACAUGUGUCUA
apparent Kd [1]: 0.0296 µM | apparent Kd [2]: 0.16 µM

GGUACUCAAAGAGUACCAAUACGAACAUGAGGAUCACCCAUGUAGGAUAUGCUACUCAAAGAGUAGCAGAAGGACGUGUACCUU
apparent Kd [1]: 0.0247 µM | apparent Kd [2]: 0.054 µM

GGUAGAAACAUUAACAUGAGGAUCACCCAUGUCAAAAGAAAUGAGGAUAUCGUCUACAAUGUAUAUGAGAAGGCAUGGUCUGCC
apparent Kd [3]: 0.0203 µM | apparent Kd [4]: 0.0146 µM

GGUAUACUGCAGGAUAUUAGCUGAGAUAUCCGCUGAGAAGGGCAGACAUGAGGAUCACCCAUGUACCGAGUAGU
apparent Kd [1]: 0.0319 µM | apparent Kd [2]: 0.0188 µM

GGUCAGGGUGUGAGGAUAUUUACCUAUCACAGUGUGAAGAAGGCACAUGAGGAUCACCCAUGUUAACUGCGGGC
apparent Kd [1]: 0.0517 µM | apparent Kd [2]: 0.0767 µM

GGUCCAACAUGAGGAUAUAGCACCUUAUUGGUGCUAGAAGGCGUGUCGGUAGACAUGAGGAUCACCCAUGUAAUACAUUGGACC
apparent Kd [3]: 0.218 µM | apparent Kd [4]: 0.0285 µM

GGUCCACAUGAGGAUCACCCAUGUUAGGAUAUCUCCUGCCUCCUAAAUGGAAGCAGACAGAGAAGGAACAUCAA
apparent Kd [1]: 0.022 µM | apparent Kd [2]: 0.0844 µM

GGUCCACAUGAGGAUCACCCAUGUUAGGAUAUCUCGUCCGAGCAGUUAUGGGCCGGGCAGAGAAGGAAUGUGAA
apparent Kd [1]: 0.0303 µM | apparent Kd [2]: 0.0266 µM
